AP ELISA ortho = alternative pathway complement inhibition, orthogonal assay; Human serum alternative complement pathway, LPS-coated ELISA, C3 deposition; tested in compound mixtures; inhibition, % at 5 µM; 62,000 tested, 0.08% active; AID 1235;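 active = inhibition above 30% in each of the two pooled mixtures holding the compound, so the lower value exceeds 30%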
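Medium: diluted human serum in Mg2+-EGTA GVB++. Assay system: human serum complement alternative pathway, C3 deposition onto LPS. Also added: Plate-bound LPS. Technique: Anti-C3 ELISA, OD 450 nm. Measure: percent inhibition. Incubation: 1 h at 37 °C. Dosing: 5 µM each compound, pools of ten, 50 µM per pool.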
WNV NS2B-NS3 inh = WNV NS2B-NS3 proteinase inhibition; 65,000 tested, 0.18% active; AID 577; z-score (concentration not given with the values); P06935; WNV NS2B-NS3 protease, fluorogenic substrate Ex360/Em465; stronger effect = lower value; in the data active = z-score below about -3
Target sequence (P06935 1371-1501 limits assumed): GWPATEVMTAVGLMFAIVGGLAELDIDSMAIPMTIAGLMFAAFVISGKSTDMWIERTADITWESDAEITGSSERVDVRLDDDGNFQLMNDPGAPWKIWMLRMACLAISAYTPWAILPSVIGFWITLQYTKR
Target sequence (P06935 1502-1679 limits assumed): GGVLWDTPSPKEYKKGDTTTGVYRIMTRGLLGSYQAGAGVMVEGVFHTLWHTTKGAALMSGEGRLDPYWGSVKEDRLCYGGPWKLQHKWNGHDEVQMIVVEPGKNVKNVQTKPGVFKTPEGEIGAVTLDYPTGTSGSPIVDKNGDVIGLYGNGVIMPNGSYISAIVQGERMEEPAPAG
D1 allo mod = D1 dopamine receptor (human) allosteric modulation. 58,000 tested, 5.9% active. HEK293 D1, CRE-luciferase, dopamine EC30 potentiation; actives deviate in either direction. B-score at 10 µM. P21728;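 active = luminescence count or its row- and column-corrected plate score outside the 99.7% band of the plate's sample wells, on either side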
hDAT+cocaine = human DAT dopamine uptake with cocaine, either direction | 110,000 tested, 1.3% active | Q01959 | B-score at 10 µM | LLC-PK1 hDAT cells, [14C]-dopamine uptake with cocaine IC80; actives deviate in either direction;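 active = Z score or B-score, a plate-position-corrected score, falls beyond the plate's 99.7% confidence bounds, in either direction; inactive = both scores lie inside the 99.7% bounds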
D1 PAM confirm = D1 receptor (human) allosteric modulation, confirmed. luminescence at 10 µM. 2,200 tested, 88% active. shares compounds with D1 allo mod. HEK293 D1 CRE-luciferase, dopamine EC30 potentiation; stronger effect = higher value;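 active = luminescence in either of two replicates above the same-plate mean plus 3 SD of the low-dose dopamine control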
D1 ag no DA = secondary test of D1 modulators: activity without dopamine; AID 646; shares compounds with D1 allo mod; 1,900 tested, 0.8% active; luminescence at 10 µM; HEK293 D1 CRE-luciferase, luminescence, no dopamine; stronger effect = higher value; in the data active = luminescence above about 3900
Isoprot counter = counter-screen for D1 modulators: isoproterenol response in HEK293 cells. shares compounds with D1 allo mod. luminescence at 10 µM. HEK293 D1 CRE-luciferase, isoproterenol EC30 counter-screen; stronger effect = higher value. 2,200 tested, 63% active. AID 647;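 active = luminescence in either replicate above plate mean of wells with a partly effective reference agonist dose plus 3 SD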;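 note: isoproterenol raises cAMP through native beta-adrenoceptor Gs so signal bypasses D1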
A number is an active result; i = inactive; nt = no result given. The entries come from a sample that favours hits as a whole.

SMILES | AP ELISA ortho | WNV NS2B-NS3 inh | D1 allo mod | hDAT+cocaine | D1 PAM confirm | D1 ag no DA | Isoprot counter
COc1ccc(-c2csc(/C(C#N)=C(\O)CSc3nccn3C)n2)cc1OC | i | i | 19 | i | 18552 | i | 3944
COc1cc(NC(=O)c2ccc(C)cc2)c(OC)cc1NC(=O)CN1CCCCC1 | nt | nt | nt | i | nt | nt | nt
O=S(=O)(NC1CCCCCC1)c1cccc2cccnc12 | i | i | 5.5 | i | 9760 | i | 3500
COc1ccc(C2C(C#N)=C(N)Oc3n[nH]c(-c4ccccn4)c32)c(OC)c1OC (stereo unspecified) | i | i | 11 | nt | 17692 | i | 5544
O=C(NCc1ccncc1)Nc1ccc(F)cc1 | i | i | i | i | nt | nt | nt
CCOC(=O)Cn1nc(C)c2c1CCCC2=O | nt | nt | nt | i | nt | nt | nt
C=CCn1c(SCCCC)nc(O)cc1=O | i | i | 3.6 | i | i | i | i
COc1ccc(C(c2sc3ncnn3c2O)N2CCN(c3ccccc3F)CC2)cc1OC (stereo unspecified) | i | i | 4.8 | i | 14444 | i | 3908
Nc1nc(SCC(=O)NCCC(c2ccccc2)c2ccccc2)n[nH]1 | nt | nt | nt | i | nt | nt | nt
O=C(Nc1nonc1NC(=O)C1CCCCC1)C1CCCCC1 | i | i | 17 | i | 25348 | i | 4640
Cc1c(C(=O)NN2CCCCC2)nn(-c2ccc(Cl)cc2Cl)c1-c1ccc(I)cc1 | nt | nt | nt | i | nt | nt | nt
O=C(CCc1ccc(CCC(=O)c2cccs2)s1)c1cccs1 | i | i | 3.4 | i | 11800 | i | i
COC(=O)CSc1ncnc2c1sc1nc(-c3ccco3)c3c(c12)CC(C)(C)OC3 | nt | i | nt | nt | nt | nt | nt
O=C(CSc1nnc2scc(-c3ccccc3)n12)NCc1ccc2c(c1)OCO2 | i | i | 7.1 | i | 15400 | i | 4680
COc1ncnc2c1N[C@@](C)(O)c1c(F)c(F)c(F)c(F)c1S2 | i | i | 5.7 | i | 8300 | i | i
N#C/C(=C1/CCCCCN1)c1nc2ccccc2s1 | i | i | 6.2 | i | 8248 | i | 3136
C=CCn1c(Cc2cccs2)nnc1SCC(=O)c1cccc(Br)c1 | i | i | i | i | nt | nt | nt
Nc1nnc(-c2cn(-c3ccccc3)nc2-c2ccccc2)o1 | i | i | 3 | i | 15252 | i | 3772
COc1ccc(-c2nnn(CC(=O)Nc3sc4c(c3C#N)CCCC4)n2)cc1 | i | i | i | i | nt | nt | nt
CCC(C)NC(=O)CSC1=Nc2ccccc2C2=NC(CC(=O)NCc3ccccc3)C(=O)N12 (stereo unspecified) | i | i | i | i | nt | nt | nt
Cc1ccccc1-n1c(=O)c(C#N)cc2c(=O)n3ccccc3nc21 | nt | nt | nt | i | nt | nt | nt
COc1nc(/C(N)=N/O)nc(N2CCCCC2)n1 | i | i | 13 | i | 24932 | i | 5356
O=C(NC(=S)N(Cc1ccccc1)Cc1ccccc1)c1ccccc1F | nt | nt | nt | i | nt | nt | nt
CCSc1nsc(SCC)c1C(N)=O | i | i | i | i | nt | nt | nt
O=C(NCCCn1ccnc1)Nc1cccc2ccccc12 | nt | nt | nt | i | nt | nt | nt
SMILES | AP ELISA ortho | WNV NS2B-NS3 inh | D1 allo mod | hDAT+cocaine | D1 PAM confirm | D1 ag no DA | Isoprot counter
CS(=O)(=O)N(CCc1ccccc1)CC(=O)NCc1cccnc1 | i | i | i | i | nt | nt | nt
Cc1noc(C)c1CSc1nnc2scc(-c3ccccc3)n12 | i | i | 11 | i | 13660 | i | 4560
CCOC(=O)C(C)Oc1cccc2c(=O)n(CC(=O)NCc3ccco3)ccc12 (stereo unspecified) | i | i | 3.3 | i | 6652 | i | i
COc1cc(C2C(C#N)=C(N)Oc3n[nH]c(-c4ccncc4)c32)cc(OC)c1OC (stereo unspecified) | i | i | i | i | nt | nt | nt
OC(CN1C2=NCCN2c2ccccc21)c1ccccc1 (stereo unspecified) | i | i | i | i | nt | nt | nt
CC/C(=N\NC(=O)c1ccc(-c2ccccc2)cc1)C12CC3CC(CC(C3)C1)C2 | nt | nt | nt | i | nt | nt | nt
CC1(c2nnc(-c3ccc(F)cc3)o2)CC(c2cccnc2)=NO1 (stereo unspecified) | nt | nt | nt | i | nt | nt | nt
COc1ccc(COc2cc(-c3cccc(OC)c3)nc3ccc(N)cc23)cc1 | nt | nt | nt | i | nt | nt | nt
Cc1cc(N)n(-c2nc(-c3cccnc3)nc3ccccc23)n1 | i | i | 4.3 | i | 12176 | i | i
CCCc1cc(O)c2c(C)cc(=O)oc2c1 | nt | nt | nt | i | nt | nt | nt
O=C(O)CCCC(=O)Nc1ccccc1Br | i | i | 7.2 | i | i | nt | i
COc1cc2c(cc1OC)/C(=C/C#N)NC(C)(C)C2 | i | i | 10 | i | 16360 | i | 5416
CC(C)(C)n1ncc2c(=O)n(Cc3c(F)cccc3Cl)cnc21 | i | i | 6 | i | 9180 | i | 3056
